# Results gathered from unrelated publications.
# Organism: Staphylococcus aureus
# Read-out: microbial growth
Structure (SMILES),test,system,setting,MIC
O=C1NC(=O)C(Cc2ccc(O)cc2)S1 (stereo not shown),,,,> 128 µg/mL
CN1CCN(CCOc2cc(OC3CCOCC3)c3c(Nc4c(Cl)ccc5c4OCO5)ncnc3c2)CC1,,NCTC8325,,> 30 µM
CSc1nc(O)n2nccc2n1,,,,> 128 µg/mL
Cc1ccc2nc(-c3ccco3)n(Cc3ccccc3)c2c1,broth dilution,ATCC29213 MSSA,,128 µg/mL
O=C(Cc1cc(O)c(O)c(O)c1)NCCCCCCCC[P+](c1ccccc1)(c1ccccc1)c1ccccc1.[Br-],broth dilution,ATCC43300 MRSA,18 h,> 32 µg/mL
Clc1ccccc1-c1nc2ccccc2[nH]1,broth dilution,ATCC29213 MSSA,,64 µg/mL
C/C=C(\C)c1cc(OC(=O)c2c(C)c(Cl)c(O)c(Cl)c2O)c(C)c(O)c1C(=O)O,broth dilution,16162,,64 µg/mL
c1cncc(CN2CCC(n3ncc4c(N5CCOCC5)nc(-c5ccc6[nH]ccc6c5)nc43)CC2)c1,,NCTC8325,,> 30 µM
CNc1cccc2cc(C(=O)NCc3ccc(C(=O)O)cc3)c(=O)[nH]c12,,ATCC29213,,> 64 µg/mL
O=C(O)c1cccc2ccccc12,,,,> 128 µg/mL
CCc1cnn2c(NCc3ccc[n+]([O-])c3)cc(N3CCCC[C@H]3CCO)nc12,,NCTC8325,,> 30 µM
C/N=C(/NC)c1ccc(NC(=O)/C=C/c2ccc(/C=C/C(=O)Nc3ccc(/C(=N\C)NC)cc3)cc2)cc1,,,,2 µg/mL
COc1c(C(=O)Nc2ccc(C(=O)O)cc2)ccc2nc(-c3cc(NC(=O)C(CC(N)=O)NC(=O)c4ccc(NC(=O)c5ccc(C#N)cc5)cc4)cn3C)[nH]c12 (stereo not shown),,ATCC29213,,> 64 µg/mL
Fc1ccc(NCc2ccc(Oc3ccccn3)cc2)cc1,,,,1.8 µg/mL
CC(C)Oc1c(NC(=O)c2ccc(NC(=O)[C@H](CC(N)=O)NC(=O)c3ccc(CNC(=O)c4ccc(C#N)cc4)cc3)cc2)ccc(C(=O)Nc2ccc(C(=O)O)cc2)c1O,,ATCC29213,,> 64 µg/mL
CCCCCCC#Cc1cncc(-c2nnc(SCc3ccc([N+](=O)[O-])o3)n2C)c1,,MRSA,drug-resistant strain,≥ 20 µg/mL
c1ccc2c(-c3cnn4cc(-c5ccc(N6CCNCC6)cc5)cnc34)ccnc2c1,,NCTC8325,,> 30 µM
CC(C)Oc1c(NC(=O)c2ccc(NC(=O)[C@H](CC(N)=O)NC(=O)c3ccc(NC(=O)c4ccccc4)cc3)cc2)ccc(C(=O)Nc2ccc(C(=O)O)cc2)c1O,,ATCC29213,,> 64 µg/mL
O=C(Nc1cccc(NC(=O)Nc2ccc(Cl)c(C(F)(F)F)c2)c1)Nc1ccc(Cl)c(C(F)(F)F)c1,,NCTC8325,24 h,1 µM
COc1cc(Cc2cnc(N)nc2N)cc(OC)c1OC,broth dilution,,24 h,2 µg/mL
CCCCCCCC(=O)Oc1c(C)c(O)c(C(=O)/C=C/c2ccccc2)c(OC)c1C,broth dilution,ATCC25923,,> 5000 µg/mL
CC1=NN(CNc2ccccc2)C(=O)C1=NNn1c(-c2ccccc2)nc2ccccc2c1=O,broth dilution,,24 h,221 µM
C[C@@H](O)[C@H]1C(=O)N2C(C(=O)O)=C(S[C@@H]3CN[C@H](C(=O)N(C)C)C3)[C@H](C)[C@H]12,broth dilution,ATCC29213,,32 µg/mL
CN[C@H](CC(C)C)C(=O)N[C@H]1C(=O)N[C@@H](CC(N)=O)C(=O)N[C@H]2C(=O)N[C@H]3C(=O)N[C@H](C(=O)N[C@H](C(=O)O)c4cc(O)cc(O)c4-c4cc3ccc4O)[C@H](O)c3ccc(c(Cl)c3)Oc3cc2cc(c3O[C@@H]2O[C@H](CO)[C@@H](O)[C@H](O)[C@H]2O[C@H]2C[C@](C)(N)[C@H](O)[C@H](C)O2)Oc2ccc(cc2Cl)[C@H]1O,broth dilution,16162,,0.5 µg/mL
C[n+]1c(/C=C/c2ccc(O)cc2)cc(/C=C2\Sc3ccccc3N2CCCN2CCOCC2)c2ccccc21.[I-],broth dilution,ATCCBAA44,,8 µg/mL
O=C1NC(=S)N/C1=C\c1ccc(-c2ccc(N(c3ccccc3)c3ccccc3)cc2)c2ccccc12,broth dilution,ATCC25923,,> 1000 µg/mL
Cc1ccc(C)n1-c1ccc(-c2nnc(-c3ccc(N(C)C)cc3)[nH]2)cc1,broth dilution,ATCC11632,18 h,8 µg/mL
O=C(O)c1cn(C2CC2)c2cc(N3CCNCC3)c(F)cc2c1=O,broth dilution,ATCC43300,,0.24 µg/mL
CC(C)(O/N=C(\C(=O)N[C@@H]1C(=O)N2C(C(=O)[O-])=C(C[n+]3ccccc3)CS[C@H]12)c1csc(N)n1)C(=O)O,broth dilution,ATCC25923,18 h,1 µg/mL
Cc1ccc(NC(=O)Nc2ccc3c(c2)OC(F)(F)O3)cc1,,NCTC8325,,> 100 µM
Oc1ccc(Br)cc1-c1nc2ccccc2[nH]1,broth dilution,ATCC29213 MSSA,,64 µg/mL
O=C1NC(=O)/C(=C\c2ccc3nccnc3c2)S1,,NCTC8325,,> 30 µM
COc1ccc(-c2nc3ccc(C)cc3[nH]2)cc1OC,broth dilution,ATCC29213 MSSA,,128 µg/mL
COc1c(C)c(OC(=O)c2ccc(C)cc2)c(C)c(O)c1C(=O)/C=C/c1ccccc1,broth dilution,ATCC25923,,5000 µg/mL
CSc1ccc(-c2nc3ccccc3[nH]2)cc1,broth dilution,ATCC29213 MSSA,,16 µg/mL
Cc1ccc(C)n1-c1ccc(-c2nnc(-c3ccccc3[N+](=O)[O-])[nH]2)cc1,broth dilution,ATCC11632,18 h,8 µg/mL
CC1=NN(CNc2ccc(Cl)cc2)C(=O)C1=NNn1c(-c2ccccc2)nc2ccccc2c1=O,broth dilution,,24 h,51.5 µM
Cc1ccc2nc(-c3ccc(Cl)c(Cl)c3)[nH]c2c1,broth dilution,ATCC29213 MSSA,,16 µg/mL
O=C(CCCCCC[P+](c1ccccc1)(c1ccccc1)c1ccccc1)Nc1ccc(O)c(O)c1.[Br-],broth dilution,ATCC43300 MRSA,18 h,> 32 µg/mL
CC1(C)S[C@@H]2[C@H](NC(=O)[C@H](N)c3ccccc3)C(=O)N2[C@H]1C(=O)O,broth dilution,CCARM3090,,16 µg/mL
CC(C)Oc1c(NC(=O)c2ccc(NC(=O)[C@H](CC(N)=O)NC(=O)c3ccc(NC(=O)c4ccc(C#N)cc4)cc3)cc2)ccc(C(=O)N[C@@H]2CONC2=O)c1O,,ATCC29213,,> 64 µg/mL
C/C=C(\C)c1cc(O)c(C)c(OC(=O)c2c(C)c(Cl)c(O)c(Cl)c2O)c1,broth dilution,MRSA,,4 µg/mL
Oc1cccc(-c2nc3ccccc3[nH]2)c1,broth dilution,ATCC29213 MSSA,,64 µg/mL
O=C1NC(=S)S/C1=C\c1c2ccccc2c(-c2ccc(N(c3ccccc3)c3ccccc3)cc2)c2ccccc12,broth dilution,ATCC25923,,> 1000 µg/mL
O=[N+]([O-])c1ccc(-c2nc3ccccc3n2Cc2ccccc2)cc1,broth dilution,ATCC29213 MSSA,,4 µg/mL
CC[C@H]1OC(=O)[C@H](C)[C@@H](O[C@H]2C[C@@](C)(OC)[C@@H](O)[C@H](C)O2)[C@H](C)[C@@H](O[C@@H]2O[C@H](C)C[C@H](N(C)C)[C@H]2O)[C@](C)(O)C[C@@H](C)C(=O)[C@H](C)[C@@H](O)[C@]1(C)O,,156,clinical isolate,> 100 µM
Fc1ccccc1NCc1ccc(Oc2ccccn2)cc1,,,,1.6 µg/mL
CC(C)Oc1c(NC(=O)c2ccc(NC(=O)[C@H](CC(N)=O)NC(=O)c3ccc(NC(=O)CCc4ccc(C#N)cc4)cc3)cc2)ccc(C(=O)Nc2ccc(C(=O)O)cc2)c1O,,ATCC29213,,> 64 µg/mL
CN(C)[C@@H]1C(O)=C(C(N)=O)C(=O)[C@@]2(O)C(O)=C3C(=O)c4c(O)cccc4[C@@](C)(O)[C@H]3C[C@@H]12,broth dilution,25923,,0.15 µM
O=C(Nc1ccc2c(c1)OC(F)(F)O2)c1ccc(Cl)c(C(F)(F)F)c1,,NCTC8325,,3 µM
CN[C@H](CC(C)C)C(=O)N[C@H]1C(=O)N[C@@H](CC(N)=O)C(=O)N[C@H]2C(=O)N[C@H]3C(=O)N[C@H](C(=O)N[C@H](C(=O)O)c4cc(O)cc(O)c4-c4cc3ccc4O)[C@H](O)c3ccc(c(Cl)c3)Oc3cc2cc(c3O[C@@H]2O[C@H](CO)[C@@H](O)[C@H](O)[C@H]2O[C@H]2C[C@](C)(N)[C@H](O)[C@H](C)O2)Oc2ccc(cc2Cl)[C@H]1O,broth dilution,ATCC43300,,1.96 µg/mL
CC(=O)NC[C@H]1CN(c2ccc(N3CCOCC3)c(F)c2)C(=O)O1,broth dilution,MRSA NRS383 USA200,drug-resistant strain,2 µg/mL
C[C@@H](O)[C@H]1C(=O)N2C(C(=O)O)=C(S[C@H]3C[C@@H](C(=O)N4CC[C@H](NC(=O)CNC(=N)N)C4)N(C)C3)[C@H](C)[C@H]12,,MRSA,,8 µg/mL
C/C=C(\C)c1cc(O)c(C)c(OC(=O)c2c(C)cc(O)c(Cl)c2O)c1,broth dilution,745524,,8 µg/mL
O=C1NC(=S)S/C1=C\c1ccc(-c2ccc(N(c3ccccc3)c3ccccc3)cc2)cc1,broth dilution,ATCC43300,,250 µg/mL
COc1cc(C(=O)Nc2ccc(C(=O)N[C@@H](CC(N)=O)C(=O)Nc3ccc(C(=O)Nc4ccc(C(=O)Nc5ccc(C(=O)O)cc5)c(O)c4OC(C)C)cc3)cc2)ccc1C#N,,ATCC29213,,> 64 µg/mL
O=C(O)CN1C(=O)/C(=C/c2c3ccccc3c(-c3ccc(N(c4ccccc4)c4ccccc4)cc3)c3ccccc23)SC1=S,broth dilution,ATCC43300,,> 1000 µg/mL
Cc1cc(/C=C2\Sc3ccccc3N2CCCN2CCCCC2)c2ccccc2[n+]1C.[I-],broth dilution,ATCCBAA44,,8 µg/mL
